Data: ChEMBL document CHEMBL3774381, “Discovery of Novel and Orally Bioavailable Inhibitors of PI3 Kinase Based on Indazole Substituted Morpholino-Triazines” (ACS Med Chem Lett, 2015)

How the values were obtained:
[1] = target: Phosphatidylinositol 4,5-bisphosphate 3-kinase catalytic subunit alpha isoform (Homo sapiens, UniProt P42336); assay: Inhibition of human recombinant PI3K-alpha using phosphatidylinositol biphosphate as substrate preincubated for 15 mins followed by substrate addition measured after 60 mins by HTRF assay
Chain of Phosphatidylinositol 4,5-bisphosphate 3-kinase catalytic subunit alpha isoform (P42336 whole entry, canonical isoform): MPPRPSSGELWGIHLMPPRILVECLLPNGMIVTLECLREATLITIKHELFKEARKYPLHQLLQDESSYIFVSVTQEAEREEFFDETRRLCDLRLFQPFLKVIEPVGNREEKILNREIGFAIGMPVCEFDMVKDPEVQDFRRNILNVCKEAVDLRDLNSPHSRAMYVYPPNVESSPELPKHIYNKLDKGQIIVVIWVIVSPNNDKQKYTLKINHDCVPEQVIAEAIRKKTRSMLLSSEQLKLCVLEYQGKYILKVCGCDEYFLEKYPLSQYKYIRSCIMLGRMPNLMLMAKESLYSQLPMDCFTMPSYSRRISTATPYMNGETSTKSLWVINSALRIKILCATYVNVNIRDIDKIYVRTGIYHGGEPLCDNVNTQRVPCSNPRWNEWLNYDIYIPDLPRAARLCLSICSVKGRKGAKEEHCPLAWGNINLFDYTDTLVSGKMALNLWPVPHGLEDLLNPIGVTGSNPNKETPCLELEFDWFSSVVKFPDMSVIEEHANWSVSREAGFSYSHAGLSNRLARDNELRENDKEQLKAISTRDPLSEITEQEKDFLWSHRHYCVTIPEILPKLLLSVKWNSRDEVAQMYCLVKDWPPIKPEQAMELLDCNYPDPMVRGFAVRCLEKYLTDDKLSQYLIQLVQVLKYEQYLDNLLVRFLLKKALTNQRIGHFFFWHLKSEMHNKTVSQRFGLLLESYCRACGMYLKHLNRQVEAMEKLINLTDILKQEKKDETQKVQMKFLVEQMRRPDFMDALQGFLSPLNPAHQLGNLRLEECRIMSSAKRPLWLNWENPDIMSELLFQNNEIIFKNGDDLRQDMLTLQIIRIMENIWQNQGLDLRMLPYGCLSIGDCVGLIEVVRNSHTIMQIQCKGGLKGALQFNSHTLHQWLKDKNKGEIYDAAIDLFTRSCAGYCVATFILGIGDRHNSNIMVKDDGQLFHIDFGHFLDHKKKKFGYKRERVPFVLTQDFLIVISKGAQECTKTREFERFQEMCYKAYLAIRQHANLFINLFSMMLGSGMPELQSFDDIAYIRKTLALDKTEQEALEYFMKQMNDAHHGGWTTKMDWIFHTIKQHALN

[2] = system: A2780; assay: Antiproliferative activity against human A2780 cells assessed as reduction in cell viability after 48 hrs by MTT assay; assay type: functional, cell-based; conditions: A2780, 48 h
Outline: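 Cellular EC50 was determined in the A2780 ovarian cancer line, with a coefficient of variation below 5%.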

[3] = target: T1, Cytochrome P450 2C19 (Homo sapiens, UniProt P33261); assay: Inhibition of CYP2C19 (unknown origin); assay type: ADME
T1 sequence (P33261 whole entry): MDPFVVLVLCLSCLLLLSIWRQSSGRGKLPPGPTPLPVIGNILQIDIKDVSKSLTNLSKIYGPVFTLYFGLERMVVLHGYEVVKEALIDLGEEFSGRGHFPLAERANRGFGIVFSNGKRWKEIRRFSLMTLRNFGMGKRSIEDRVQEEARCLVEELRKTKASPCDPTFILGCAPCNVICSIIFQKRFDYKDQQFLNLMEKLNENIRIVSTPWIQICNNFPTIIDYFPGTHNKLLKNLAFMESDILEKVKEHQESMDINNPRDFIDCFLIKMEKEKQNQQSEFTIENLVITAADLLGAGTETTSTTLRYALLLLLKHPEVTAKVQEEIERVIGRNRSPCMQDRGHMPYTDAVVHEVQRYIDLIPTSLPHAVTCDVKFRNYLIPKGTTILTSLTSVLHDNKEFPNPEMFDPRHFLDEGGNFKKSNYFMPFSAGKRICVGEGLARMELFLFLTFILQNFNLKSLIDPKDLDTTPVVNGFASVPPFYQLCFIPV
Outline: (§1)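 Inhibition of CYP3A4, CYP2C19 and CYP2D6 activity was screened with test compound at 10 μM.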

[4] = target: T2, Cytochrome P450 2D6 (Homo sapiens, UniProt P10635); assay: Inhibition of CYP2D6 (unknown origin) at 10 uM; assay type: ADME; outline: as §1
T2 sequence (P10635 whole entry): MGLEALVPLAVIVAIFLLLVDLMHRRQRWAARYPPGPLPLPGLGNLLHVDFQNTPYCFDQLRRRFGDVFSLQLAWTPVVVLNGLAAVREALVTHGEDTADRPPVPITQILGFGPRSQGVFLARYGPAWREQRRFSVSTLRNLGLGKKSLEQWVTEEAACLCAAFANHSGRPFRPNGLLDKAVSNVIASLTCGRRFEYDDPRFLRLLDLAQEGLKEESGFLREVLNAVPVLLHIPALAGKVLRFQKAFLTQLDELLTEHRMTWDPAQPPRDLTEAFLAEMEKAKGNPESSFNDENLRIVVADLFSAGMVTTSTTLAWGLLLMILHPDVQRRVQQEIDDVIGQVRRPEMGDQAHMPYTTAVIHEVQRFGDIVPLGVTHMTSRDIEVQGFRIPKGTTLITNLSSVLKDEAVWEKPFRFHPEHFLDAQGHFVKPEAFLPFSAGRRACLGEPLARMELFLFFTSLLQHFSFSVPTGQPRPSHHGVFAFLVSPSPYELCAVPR

[5] = target: T2, Cytochrome P450 2D6; assay: Inhibition of CYP2D6 (unknown origin); assay type: ADME; outline: as §1
[6] = target: T1, Cytochrome P450 2C19; assay: Inhibition of CYP2C19 (unknown origin) at 10 uM; assay type: ADME; outline: as §1
[7] = target: T3, Cytochrome P450 3A4 (Homo sapiens, UniProt P08684); assay: Inhibition of CYP3A4 (unknown origin) at 10 uM; assay type: ADME; outline: as §1
T3 sequence (P08684 whole entry): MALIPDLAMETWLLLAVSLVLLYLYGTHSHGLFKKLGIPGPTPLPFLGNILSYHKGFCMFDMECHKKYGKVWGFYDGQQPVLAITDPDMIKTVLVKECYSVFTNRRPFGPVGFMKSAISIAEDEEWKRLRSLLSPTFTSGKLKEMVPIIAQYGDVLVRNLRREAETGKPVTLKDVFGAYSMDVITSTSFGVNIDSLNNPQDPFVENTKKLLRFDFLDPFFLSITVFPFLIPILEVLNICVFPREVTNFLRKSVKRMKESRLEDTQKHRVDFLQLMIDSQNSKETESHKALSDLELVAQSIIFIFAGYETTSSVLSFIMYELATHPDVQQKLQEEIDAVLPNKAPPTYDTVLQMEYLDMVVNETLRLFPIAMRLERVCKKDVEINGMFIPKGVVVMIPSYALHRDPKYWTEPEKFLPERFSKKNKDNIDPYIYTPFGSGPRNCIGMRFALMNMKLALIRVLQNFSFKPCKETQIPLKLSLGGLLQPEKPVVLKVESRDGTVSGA

[8] = Metabolic stability in mouse liver microsomes assessed as parent compound remaining at 10 uM after 2 hrs by HPLC analysis in presence of NADPH; assay type: ADME; conditions: read-out: Stability
Outline: (§2)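 Compound was incubated with isolated human, dog or mouse liver microsomes for 2 h. Parent concentration was followed by HPLC at 0, 0.5, 1 and 2 h, and the 2 h value is reported as remaining parent.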

[9] = Metabolic stability in human liver microsomes assessed as parent compound remaining at 10 uM after 2 hrs by HPLC analysis in presence of NADPH; assay type: ADME; conditions: read-out: Stability; outline: as §2
[10] = target: T3, Cytochrome P450 3A4; assay: Inhibition of CYP3A4 (unknown origin); assay type: ADME
[11] = system: Mus musculus; assay: Toxicity in Swiss mouse assessed as body weight loss at 30 mg/kg, po bid for 5 days; assay type: organism-based; conditions: in vivo, 120 h
Outline: (§3)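 Swiss mice were dosed orally at 30 mpk BID for 5 consecutive days. Body weight, body temperature (hyper- or hypothermia), body coat and level of physical activity were monitored throughout.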

[12] = Elimination half life in Swiss mouse plasma at 1 mg/kg, po after 0.16 to 8 hrs by LC-MS analysis; assay type: ADME, organism-based; conditions: read-out: beta t1/2 (converted)
[13] = system: Mus musculus; assay: Toxicity in Swiss mouse assessed as changes in body coat at 30 mg/kg, po bid for 5 days; assay type: organism-based; conditions: in vivo, 120 h; outline: as §3
[14] = Tmax in Swiss mouse plasma at 10 mg/kg, po after 0.16 to 8 hrs by LC-MS analysis; assay type: ADME, organism-based
Outline: (§4)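 Single oral doses of 1, 3 and 10 mpk were given to mice in a dose-ranging study, with the 3 mpk screen run in Swiss mice. Plasma tmax, Cmax, AUC and elimination t1/2 were derived from each dose group.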

[15] = Tmax in Swiss mouse plasma at 3 mg/kg, po after 0.16 to 8 hrs by LC-MS analysis; assay type: ADME, organism-based; outline: as §4
[16] = AUC in Swiss mouse plasma at 10 mg/kg, po after 0.16 to 8 hrs by LC-MS analysis; assay type: ADME, organism-based; design: dose 10 mg/kg, time 0.16-8 hr, route oral; outline: as §4
[17] = system: Mus musculus; assay: Toxicity in Swiss mouse assessed as hyperthermia at 30 mg/kg, po bid for 5 days; assay type: organism-based; conditions: in vivo, 120 h; outline: as §3
[18] = Elimination half life in Swiss mouse plasma at 3 mg/kg, po after 0.16 to 8 hrs by LC-MS analysis; assay type: ADME, organism-based; conditions: read-out: beta t1/2 (converted); outline: as §4
[19] = Metabolic stability in dog liver microsomes assessed as parent compound remaining at 10 uM after 2 hrs by HPLC analysis in presence of NADPH; assay type: ADME, Canis lupus familiaris; conditions: read-out: Stability; outline: as §2
[20] = AUC in Swiss mouse plasma at 1 mg/kg, po after 0.16 to 8 hrs by LC-MS analysis; assay type: ADME, organism-based; design: dose 1 mg/kg, time 0.16-8 hr, route oral
[21] = Cmax in Swiss mouse plasma at 10 mg/kg, po after 0.16 to 8 hrs by LC-MS analysis; assay type: ADME, organism-based; design: dose 10 mg/kg, route oral; outline: as §4
[22] = system: Mus musculus; assay: Toxicity in Swiss mouse assessed as reduced physical activity at 30 mg/kg, po bid for 5 days; assay type: organism-based; conditions: in vivo, 120 h; outline: as §3
[23] = system: Mus musculus; assay: Toxicity in Swiss mouse assessed as hypothermia at 30 mg/kg, po bid for 5 days; assay type: organism-based; conditions: in vivo, 120 h; outline: as §3
[24] = AUC in Swiss mouse plasma at 3 mg/kg, po after 0.16 to 8 hrs by LC-MS analysis; assay type: ADME, organism-based; design: time lower 0.16 hr, dose 3 mg/kg, time upper 8 hr, route oral; outline: as §4
[25] = Cmax in Swiss mouse plasma at 3 mg/kg, po after 0.16 to 8 hrs by LC-MS analysis; assay type: ADME, organism-based; design: dose 3 mg/kg, route oral; outline: as §4
[26] = Elimination half life in Swiss mouse plasma at 10 mg/kg, po after 0.16 to 8 hrs by LC-MS analysis; assay type: ADME, organism-based; conditions: read-out: beta t1/2 (converted); outline: as §4
[27] = Tmax in Swiss mouse plasma at 1 mg/kg, po after 0.16 to 8 hrs by LC-MS analysis; assay type: ADME, organism-based; outline: as §4
[28] = Cmax in Swiss mouse plasma at 1 mg/kg, po after 0.16 to 8 hrs by LC-MS analysis; assay type: ADME, organism-based; design: dose 1 mg/kg, route oral; outline: as §4

`NC(=O)CNc1nc(-c2cccc(O)c2)nc(N2CCOCC2)n1` showed an IC50 [1] of 740 nM.
With `O=C1CCN(c2nc(-c3cccc4[nH]ncc34)nc(N3CCOCC3)n2)CCN1` the EC50 [2] was 2640 nM and the IC50 [1] was 200 nM.
For `COC(=O)CNc1nc(-c2cccc(O)c2)nc(N2CCOCC2)n1`, the IC50 [1] was 1180 nM.
`CN(C)C(=O)c1cc(Oc2nc(-c3cccc4[nH]ncc34)nc(N3CCOCC3)n2)cs1` showed an EC50 [2] of 1400 nM and an IC50 [1] of 100 nM.
In the case of `Nc1cccc(-c2nc(NCC(=O)O)nc(N3CCOCC3)n2)c1`, the IC50 [1] is reported as over 10000 nM.
With `CN(C)C(=O)N1CCC(Oc2nc(-c3cccc4[nH]ncc34)nc(N3CCOCC3)n2)CC1` the EC50 [2] was 720 nM, the IC50 [3] was over 10000 nM and the “inhibition (INH)” value [4] was “Not Active”. For the same compound, the IC50 [1] was 60 nM, the IC50 [5] was over 10000 nM and the “inhibition (INH)” value [6] was “Not Active”. For the same compound, the “inhibition (INH)” value [7] was “Not Active”, the remaining at 2 h, 10 µM [8] was 24.8% and the remaining at 2 h, 10 µM [9] was 80.7%. The IC50 [10] was over 15000 nM.
`NC(=O)c1cccc(Oc2nc(-c3cccc4[nH]ncc34)nc(N3CCOCC3)n2)c1` gave an EC50 [2] of 3220 nM and an IC50 [1] of 270 nM.
`O=C1CN(c2nc(-c3cccc4[nH]ncc34)nc(N3CCOCC3)n2)CCN1` gave an EC50 [2] of 3970 nM and an IC50 [1] of 400 nM.
`c1ccc(Nc2nc(-c3cccc4[nH]ncc34)nc(N3CCOCC3)n2)cc1` gave an EC50 [2] of 3690 nM and an IC50 [1] of 800 nM.
Work on `CN(C)C(=O)CNc1nc(-c2cccc(O)c2)nc(N2CCOCC2)n1` yielded an IC50 [1] of 540 nM.
Compound `CN(C)C(=O)CNc1nc(-c2cccc3c2CCC3O)nc(N2CCOCC2)n1` (stereo unspecified) has an IC50 [1] of over 20000 nM.
`CN(C)C(=O)CNc1nc(-c2cncc(O)c2)nc(N2CCOCC2)n1` gave an IC50 [1] of 1600 nM.
Work on `NC(=O)c1cccc(Nc2nc(-c3cccc4[nH]ncc34)nc(N3CCOCC3)n2)c1` yielded an EC50 [2] of 820 nM and an IC50 [1] of 80 nM.
With `CN(C)C(=O)CCNc1nc(-c2cccc3[nH]ncc23)nc(N2CCOCC2)n1` the EC50 [2] was 6380 nM and the IC50 [1] was 600 nM.
`CN(C)C(=O)CNc1nc(-c2cccc3[nH]ncc23)nc(N2CCOCC2)n1` gave an IC50 [1] of 1100 nM.
Compound `CN(C)C(=O)c1sccc1Nc1nc(-c2cccc3[nH]ncc23)nc(N2CCOCC2)n1` has an EC50 [2] of 1900 nM and an IC50 [1] of 200 nM.
For `CNc1cccc(Nc2nc(-c3cccc4[nH]ncc34)nc(N3CCOCC3)n2)c1`, the EC50 [2] was 850 nM.
For `CS(=O)(=O)N1CCN(C(=O)CNc2nc(-c3cccc(O)c3)nc(N3CCOCC3)n2)CC1`, the IC50 [1] was 1060 nM.
Work on `CN(C)C(=O)CNc1nc(-c2cccc(C(N)=O)c2)nc(N2CCOCC2)n1` yielded an IC50 [1] of over 20000 nM.
In the case of `CN(CC(=O)O)c1nc(-c2cccc(O)c2)nc(N2CCOCC2)n1`, the IC50 [1] is reported as 10000 nM.
In the case of `CN(C)C(=O)c1ccc(Oc2nc(-c3cccc4[nH]ncc34)nc(N3CCOCC3)n2)cc1`, the Activity [11] is reported as “Non-toxic”, the EC50 [2] is reported as 520 nM and the IC50 [3] is reported as over 10000 nM. For the same compound, the half-life [12] was 6.93 h, the Activity [13] was “Non-toxic” and the Tmax [14] was 2.33 h. For the same compound, the “inhibition (INH)” value [4] was “Not Active”, the Tmax [15] was 1 h and the AUC [16] was 9.79 µM·h. The IC50 [1] was 60 nM, the Activity [17] was “Non-toxic” and the IC50 [5] was over 10000 nM. For the same compound, the half-life [18] was 4.86 h, the remaining at 2 h, 10 µM [19] was 83.8% and the “inhibition (INH)” value [6] was “Not Active”. For the same compound, the AUC [20] was 2.12 µM·h, the Cmax [21] was 1800 nM and the “inhibition (INH)” value [7] was “Not Active”. For the same compound, the Activity [22] was “Non-toxic”, the remaining at 2 h, 10 µM [8] was 45.6% and the Activity [23] was “Non-toxic”. It also gave an AUC [24] of 5.25 µM·h, a Cmax [25] of 1240 nM and a half-life [26] of 6.87 h. It also gave a remaining at 2 h, 10 µM [9] of 101%, an IC50 [10] of over 15000 nM and a Tmax [27] of 1 h. The Cmax [28] was 360 nM.
Compound `COc1cccc(-c2nc(NCC(=O)O)nc(N3CCOCC3)n2)c1` has an IC50 [1] of over 20000 nM.
With `Nc1nc(-c2cccc(O)c2)nc(N2CCOCC2)n1` the IC50 [1] was 680 nM.
In the case of `CNC(=O)CNc1nc(-c2cccc(O)c2)nc(N2CCOCC2)n1`, the IC50 [1] is reported as 730 nM.
`O=C(O)CNc1nc(-c2ccccc2)nc(N2CCOCC2)n1` showed an IC50 [1] of over 20000 nM.
In the case of `CN(C)C(=O)[C@H]1CC[C@H](Oc2nc(-c3cccc4[nH]ncc34)nc(N3CCOCC3)n2)CC1`, the EC50 [2] is reported as 680 nM, the IC50 [3] is reported as over 10000 nM and the “inhibition (INH)” value [4] is reported as “Not Active”. The IC50 [1] was 60 nM, the IC50 [5] was over 10000 nM and the “inhibition (INH)” value [6] was “Not Active”. The “inhibition (INH)” value [7] was “Not Active”, the remaining at 2 h, 10 µM [8] was 27.3% and the remaining at 2 h, 10 µM [9] was 99%. The IC50 [10] was over 15000 nM.
Compound `CN(C)C(=O)c1cccc(Nc2nc(-c3cccc4[nH]ncc34)nc(N3CCOCC3)n2)c1` has an EC50 [2] of 800 nM and an IC50 [1] of 60 nM.
